Results of several laboratories.
Target: Serine/threonine-protein kinase PLK3 (PLK3, Homo sapiens, UniProt Q9H4B4)

CC(C)(C)c1cc(C=C(C#N)C#N)cc(Br)c1O
remaining activity (enzyme activity, inhibitor; 0.5 µM): 94.6%

COc1cc(Nc2ncc(F)c(Nc3ccc4c(n3)NC(=O)C(C)(C)O4)n2)cc(OC)c1OC
inhibition (binding; 10 µM): 100%

Cn1cc(-c2cc(F)cc(N3CCn4c(cc5c4CCCC5)C3=O)c2CO)cc(Nc2ccc(N3CCN(C4COC4)CC3)cn2)c1=O
inhibition (enzyme activity, inhibitor; 0.1 µM): 10%

Cn1cncc1[C@@](O)(COc1ccc(C#N)cc1-c1ccc(OC(F)(F)F)cc1)c1ccc(C#N)cc1
remaining binding (cell-free assay, competition with immobilised ligand; 1 µM): 88%

Cc1nn(C)cc1-c1nc2c(N3CCN(Cc4ccc(Cl)cc4)CC3)c(Cl)cnc2[nH]1
remaining binding (binding, competition with immobilised ligand; 1 µM): 88%

Nc1ncc(-c2nc(N3CCOCC3)nc(N3CCOCC3)n2)c(C(F)F)n1
remaining binding (binding, competition with immobilised ligand; 10 µM): 83%

COc1ncccc1-c1cnn2ccc(N3CCN(C(=O)OC(C)C)CC3)nc12
remaining binding (binding, competition with immobilised ligand; 1 µM): 100%

O=c1[nH]c2ccccc2n1C1CCN(Cc2ccc(-c3[nH]c4cc5ncnc5cc4nc3-c3ccccc3)cc2)CC1
remaining signal (cell-free assay; 0.5 µM): 99.1%

N#CC1(c2ccccn2)CCN(Cc2cc(C(=O)O)c(=O)n3ccccc23)CC1
remaining binding (cell-free assay, competition with immobilised ligand; 1 µM): 85%

Cn1cc(-c2cccc(N3CCc4c(sc5c4CC(C)(C)C5)C3=O)c2CO)cc(Nc2ccncn2)c1=O
inhibition (enzyme activity, inhibitor; 1 µM): -15%
